The values below come from ChEMBL document CHEMBL2169854, “New insight into the central benzodiazepine receptor-ligand interactions: design, synthesis, biological evaluation, and molecular modeling of 3-substituted 6-phenyl-4H-imidazo[1,5-a][1,4]benzodiazepines and related compounds” (J Med Chem, 2011).

The test system of test [1] is Oocyte. Nature of the test: Antagonist at human recombinant GABA-A alpha5beta2gamma2L receptor expressed in Xenopus laevis oocytes assessed as blockade of diazepam-induced potentiation of GABA-induced chloride current at 10 uM incubated 60 seconds before addition of GABA measured after 30 seconds at holding potential -70 mV by two-microelectrode voltage clamp technique. It is filed as functional, cell-based. The method in brief: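 Oocytes expressing human α1β2γ2L, α2β1γ2L or α5β2γ2L receptors were clamped at −70 mV. Compound at 10 μM was tested against the enhancement of the GABA EC10 response by 1.0 μM diazepam, with 60 s preapplication and 30 s coapplication. The response was expressed as percent potentiation, from 2–3 oocytes.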

Test [2] is filed under the species Rattus norvegicus. Nature of the test: Partial agonist activity at central benzodiazepine receptor in Sprague-Dawley rat cerebrocortical synaptoneurosomes assessed as increase in GABA-induced [36]chloride ion flow after 10 seconds by beta liquid scintillation counting. In kind it is functional. The gist of the method: (§1)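 Cerebral cortex from male Sprague-Dawley rats was homogenised and filtered, and synaptoneurosomes were washed in HEPES pH 7 buffer (145 mM NaCl, 5 mM KCl, 5 mM MgCl2, 1 mM CaCl2, 10 mM glucose). Aliquots of 1.5–2 mg protein were preincubated 10 min at 30 C. Drug was added with 0.2 μCi 36Cl−, uptake was stopped at 10 s, and filter-bound radioactivity was counted by scintillation.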

Test [3] concerns the target GABA A receptor alpha-1/beta-1/gamma-2 (Homo sapiens) (UniProt P14867+P18507+P18505). The test can be described thus: Antagonist at human recombinant GABA-A alpha1beta1gamma2L receptor expressed in Xenopus laevis oocytes assessed as blockade of diazepam-induced potentiation of GABA-induced chloride current at 10 uM incubated 60 seconds before addition of GABA measured after 30 seconds at holding potential -70 mV by two-microelectrode voltage clamp technique. In kind it is functional, cell-based. The note with it: Oocyte.

In test [4] the target is T1, GABA-A receptor; alpha-5/beta-3/gamma-2 (Homo sapiens, UniProt P18507+P28472+P31644).
T1 sequence (P18507 whole entry): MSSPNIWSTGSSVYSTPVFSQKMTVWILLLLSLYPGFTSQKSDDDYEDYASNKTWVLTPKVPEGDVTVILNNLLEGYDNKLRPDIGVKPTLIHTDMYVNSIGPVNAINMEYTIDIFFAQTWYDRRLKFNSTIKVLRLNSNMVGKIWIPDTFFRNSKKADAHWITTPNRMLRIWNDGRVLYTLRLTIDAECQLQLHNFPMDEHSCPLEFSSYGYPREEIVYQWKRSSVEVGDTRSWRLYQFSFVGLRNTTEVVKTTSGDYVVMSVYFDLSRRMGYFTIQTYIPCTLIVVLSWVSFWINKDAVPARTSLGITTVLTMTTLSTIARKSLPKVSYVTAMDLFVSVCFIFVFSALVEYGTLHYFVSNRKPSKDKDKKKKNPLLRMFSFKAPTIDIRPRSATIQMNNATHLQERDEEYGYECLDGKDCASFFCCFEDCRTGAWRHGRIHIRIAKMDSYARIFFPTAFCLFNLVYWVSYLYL
T1 sequence (P28472 whole entry): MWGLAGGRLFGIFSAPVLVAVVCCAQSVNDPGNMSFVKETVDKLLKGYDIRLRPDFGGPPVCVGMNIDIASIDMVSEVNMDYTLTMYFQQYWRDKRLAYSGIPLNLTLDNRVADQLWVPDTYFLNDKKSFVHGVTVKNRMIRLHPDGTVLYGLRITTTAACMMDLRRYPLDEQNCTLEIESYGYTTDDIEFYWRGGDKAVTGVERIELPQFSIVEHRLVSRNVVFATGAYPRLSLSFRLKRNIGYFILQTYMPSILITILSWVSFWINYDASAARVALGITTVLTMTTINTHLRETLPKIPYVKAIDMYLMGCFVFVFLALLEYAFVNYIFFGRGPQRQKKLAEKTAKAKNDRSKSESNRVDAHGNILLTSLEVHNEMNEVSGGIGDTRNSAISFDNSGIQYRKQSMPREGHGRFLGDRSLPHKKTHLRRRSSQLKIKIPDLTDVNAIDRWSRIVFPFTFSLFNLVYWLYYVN
T1 sequence (P31644 whole entry): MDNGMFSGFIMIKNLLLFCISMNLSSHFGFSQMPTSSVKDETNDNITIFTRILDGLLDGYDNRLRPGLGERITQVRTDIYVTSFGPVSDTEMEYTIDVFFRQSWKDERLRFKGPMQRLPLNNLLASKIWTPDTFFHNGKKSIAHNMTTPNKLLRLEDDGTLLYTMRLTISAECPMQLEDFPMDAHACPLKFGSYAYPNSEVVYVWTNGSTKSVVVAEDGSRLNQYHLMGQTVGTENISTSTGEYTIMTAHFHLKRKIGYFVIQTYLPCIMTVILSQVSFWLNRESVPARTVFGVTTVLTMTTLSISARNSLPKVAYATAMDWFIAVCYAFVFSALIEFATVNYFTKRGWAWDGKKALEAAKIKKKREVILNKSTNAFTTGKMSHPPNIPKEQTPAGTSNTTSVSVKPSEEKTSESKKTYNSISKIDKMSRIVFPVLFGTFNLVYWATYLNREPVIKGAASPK
Nature of the test: Displacement of [3H]flumazenil from human recombinant GABA-A alpha5beta3gamma2L receptor in HEK293 cells. In kind it is cell-based. The gist of the method:
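Membranes came from stably transfected HEK293 lines expressing α2β2γ2 or α5β3γ2, grown in MEM/EBSS with 10% FCS at 37 C, and were resuspended in 10 mM potassium phosphate pH 7.4 with 100 mM KCl. […] At least six concentrations were tested, DMSO ≤1%. Ki was obtained by Cheng–Prusoff from n = 3 experiments run in triplicate.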
Background: Displacement assays read how much labelled ligand stays bound in the presence of the test substance.

The species entered for test [5] is Bos taurus. The test can be described thus: Ratio of Ki for central benzodiazepine receptor in bovine cortical membrane to Ki for central benzodiazepine receptor in bovine cortical membrane in presence of 50 uM GABA. It is filed as cell membranes.
Test [6] has as its system Mus musculus. Nature of the test: […] activity in mouse assessed as effect on explorative activity measuring number of inspections at 10 mg/kg, po after 5 mins by hole-board test relative to CMC-treated control. It is filed as functional, organism-based. Further details: dose 10 mg/kg. The gist of the method: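 Mice dosed orally in 1% CMC were placed singly on a 16-hole board for 5 min. Photocells counted plane movements (spontaneous motility) and hole explorations. Groups of 12–15 mice were compared with CMC controls.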

For test [7], the species on record is Rattus norvegicus. The test can be described thus: Agonist activity at central benzodiazepine receptor in Sprague-Dawley rat cerebrocortical synaptoneurosomes assessed as increase in GABA-induced [36]chloride ion flow after 10 seconds by beta liquid scintillation counting. In kind it is functional. The gist of the method: as §1
The subject of test [8] is Mus musculus. The test can be described thus: Myorelaxant activity in mouse assessed as motor coordination measuring number of falls at 10 mg/kg, po measured for 30 seconds after 45 mins of compound administration by rotarod test. It is filed as functional, organism-based. Further details: dose 10 mg/kg. The method in brief: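 In mice, falls from the rotating rod were counted for 30 s after dosing. Compound was given orally in 1% CMC and diazepam ip in saline. Results were compared against saline/CMC controls by ANOVA.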
On the technique in general: Falling from the rotarod earlier than controls is read as motor impairment.

The test system of test [9] is Mus musculus. Nature of the test: Anxiolytic effect in mouse assessed as increase in time spent in light compartment at 1 mg/kg, po by light/dark box test. Also on record: dose 1 mg/kg. It is filed as functional, organism-based. The method in brief: (§2)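 Male mice were used. Compound was given orally as a suspension in 1% CMC; diazepam was given ip in saline; volume 10 mL/kg. Each mouse was placed in the lit side of a two-compartment light/dark box and observed for 5 min, scoring time in the light and transfers. Groups were compared by ANOVA with Fisher PLSD.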

Test [10] relates to Mus musculus. The test can be described thus: Anxiolytic effect in mouse assessed as increase in time spent in light compartment at 10 mg/kg, po by light/dark box test. In kind it is functional, organism-based. Further details: dose 10 mg/kg. The gist of the method: as §2

pKi: −log10 of the molar value. Calls of active or inactive are those of the source. No cut-off for these calls is given here.

The term pKi denotes the Ki on a negative log10 scale, so that one unit is a factor of ten. Take `CCOC(=O)c1ncn2c1CN=C(c1ccc(C)cc1)c1ccccc1-2`: the result in test [1], in [2] and in [3] was Active. Further, the pKi in test [4] was 6.04. The Ratio Ki in [5] stood at 0.97.
Turning to `CCOC(=O)c1ncn2c1CN=C(c1ccc(F)cc1)c1cc(F)ccc1-2`, the result in [1], in test [7], in test [3], in test [9] and in test [10] was Active. In addition, the result in [6] and in test [8] was inactive. Moreover, the negative logarithm of the Ki (pKi) in [4] was 6.11. The Ratio Ki in test [5] came out at 1.
